pIC50: −log10 of the molar value. A value given as a limit tells only on which side of the number the result lay.

The first assay concerns MRC5. In words: Cytotoxicity on MRC-5 cells at 3.13 uM. Particulars: Homo sapiens. In kind it is functional. A digest of the protocol: (§1)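 MRC-5 human diploid embryonic lung cells seeded at 5 000/well, washed after 24 h, then given 2-fold drug dilutions (25, 12.5, 6.25, 3.13 µM) in RPMI + 5% FCS, final DMSO below 0.5%. Incubated 7 days at 37 °C, 5% CO2. MTT colorimetric read-out, scored as % reduction of absorbance at 540 nm versus untreated controls.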
With `COc1ccc2nc3cc(Cl)ccc3c(NCCCN(CCCNc3c4ccc(Cl)cc4nc4ccc(OC)cc34)C(=O)C(N)CN)c2c1` (stereo not drawn), the cytotoxicity at 3.13 µM stood at 0%.
As to `COc1ccc2nc3cc(Cl)ccc3c(NCCCCN(CCCNc3c4ccc(Cl)cc4nc4ccc(OC)cc34)C(=O)C(C)NC(=O)OC(C)(C)C)c2c1` (stereo not drawn), the cytotoxicity at 3.13 µM is 0%.

Another assay concerns Trypanosoma brucei. The experiment in a line: Percentage of activity against Trypanosoma brucei at 1.56 uM.
Conditions: not given
It counts as functional. An outline of the steps:
(§2)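 Bloodstream-form T. brucei in HMI-9 medium, 10 000 parasites/well, exposed to 12.5, 6.25, 3.13 and 1.56 µM drug for 4 days. Read-out is % inhibition of parasite multiplication. Macrophage toxicity judged on mouse primary peritoneal macrophages.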
Regarding `COc1ccc2nc3cc(Cl)ccc3c(NCCCN(CCCNc3c4ccc(Cl)cc4nc4ccc(OC)cc34)C(=O)C(N)CN)c2c1` (stereo not drawn), the “Percent inhibition of parasite multiplication” value was 99%.
As for `COc1ccc2nc3cc(Cl)ccc3c(NCCCCN(CCCNc3c4ccc(Cl)cc4nc4ccc(OC)cc34)C(=O)C(C)NC(=O)OC(C)(C)C)c2c1` (stereo not drawn), the “Percent inhibition of parasite multiplication” value amounted to 100%.

In the next assay the test system is Leishmania infantum. In words: In Vitro evaluation for the percentage of activity towards Leishmania infantum at 12.5 uM Concentration. It counts as functional.
Conditions: not given
An outline of the steps:
(§3)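 Starch-stimulated mouse peritoneal macrophages, 30 000/well, infected after 24 h with spleen-derived L. infantum amastigotes (10:1) together with 2-fold drug dilutions (12.5–1.56 µM). Incubated 7 days at 37 °C, 5% CO2. Wright-stained slides scored microscopically as % reduction of total parasite load or of infected macrophages. Uninfected treated cultures judged microscopically for macrophage toxicity.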
For the compound `COc1ccc2nc3cc(Cl)ccc3c(NCCCCN(CCCNc3c4ccc(Cl)cc4nc4ccc(OC)cc34)C(=O)C(C)NC(=O)OC(C)(C)C)c2c1` (stereo not drawn), the “Percent inhibition of Leishmania infantum” value came out at 70%.

The test system of a further assay is Trypanosoma cruzi. The experiment in a line: Percentage of activity against Trypanosoma cruzi at 1.56 uM. In kind it is functional.
Conditions: not given
A digest of the protocol:
(§4)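 Mouse peritoneal macrophages, 30 000/well, infected after 24 h with about 100 000 T. cruzi trypomastigotes per well plus 2-fold drug dilutions (12.5–1.56 µM). Incubated 4 days at 37 °C, 5% CO2. Methanol-fixed, Giemsa-stained and scored microscopically as % reduction of total parasite load (free trypomastigotes plus intracellular amastigotes) versus untreated controls.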
For `COc1ccc2nc3cc(Cl)ccc3c(NCCCN(CCCNc3c4ccc(Cl)cc4nc4ccc(OC)cc34)C(=O)C(N)CN)c2c1` (stereo not drawn), the Parasite load reduction is on record as 0%.
On the same count and under the same terms, in the case of `COc1ccc2nc3cc(Cl)ccc3c(NCCCCN(CCCNc3c4ccc(Cl)cc4nc4ccc(OC)cc34)C(=O)C(C)NC(=O)OC(C)(C)C)c2c1` (stereo not drawn) it was 0%.

In a further assay the test system is MRC5. The experiment in a line: Cytotoxicity on MRC-5 cells at 12.5 uM. It counts as functional. The note with it: Homo sapiens. A digest of the protocol:
as §1
Compound `COc1ccc2nc3cc(Cl)ccc3c(NCCCN(CCCNc3c4ccc(Cl)cc4nc4ccc(OC)cc34)C(=O)C(N)CN)c2c1` (stereo not drawn) yielded a cytotoxicity at 12.5 µM of 0%.
In turn, `COc1ccc2nc3cc(Cl)ccc3c(NCCCCN(CCCNc3c4ccc(Cl)cc4nc4ccc(OC)cc34)C(=O)C(C)NC(=O)OC(C)(C)C)c2c1` (stereo not drawn) showed a cytotoxicity at 12.5 µM of 100%.

For another assay, the system named is Plasmodium falciparum. In words: In vitro sensitivity for Plasmodium falciparum FcB1R. In kind it is functional, organism-based.
Conditions: not given
A digest of the protocol: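 Asynchronous P. falciparum cultures in human erythrocytes (0.5% parasitemia, 1% haematocrit) exposed to serially diluted drug for 24 h at 37 °C. [3H]hypoxanthine (0.5 µCi/well) then added for a further 24 h. Uptake compared with drug-free controls on the same plate. IC50 taken from the concentration–response curve, averaged over independent experiments. DMSO ≤0.1%.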
On to `COc1ccc2nc3cc(Cl)ccc3c(NCCCN(CCCNc3c4ccc(Cl)cc4nc4ccc(OC)cc34)C(=O)C(N)CN)c2c1` (stereo not drawn), for which the pIC50 is less than 6.30.
`COc1ccc2nc3cc(Cl)ccc3c(NCCCCN(CCCNc3c4ccc(Cl)cc4nc4ccc(OC)cc34)C(=O)C(C)NC(=O)OC(C)(C)C)c2c1` (stereo not drawn) gave a pIC50 of 6.48.

A further assay deals with Trypanosoma brucei. In words: Percentage of activity against Trypanosoma brucei at 12.5 uM. It counts as functional.
Conditions: not given
A digest of the protocol: as §2
Turning to `COc1ccc2nc3cc(Cl)ccc3c(NCCCCN(CCCNc3c4ccc(Cl)cc4nc4ccc(OC)cc34)C(=O)C(C)NC(=O)OC(C)(C)C)c2c1` (stereo not drawn), the “Inhibition of parasite multiplication” value was determined as 100%.

Another assay concerns Trypanosoma cruzi. The experiment in a line: Percentage of activity against Trypanosoma cruzi at 12.5 uM. It counts as functional.
Conditions: not given
A digest of the protocol:
as §4
As for `COc1ccc2nc3cc(Cl)ccc3c(NCCCCN(CCCNc3c4ccc(Cl)cc4nc4ccc(OC)cc34)C(=O)C(C)NC(=O)OC(C)(C)C)c2c1` (stereo not drawn), the “T. cruzi parasite load reduction” value was 90%.

The next assay has as its system Trypanosoma brucei. The experiment in a line: Percentage of activity against Trypanosoma brucei at 3.13 uM. In kind it is functional.
Conditions: not given
A digest of the protocol: as §2
`COc1ccc2nc3cc(Cl)ccc3c(NCCCN(CCCNc3c4ccc(Cl)cc4nc4ccc(OC)cc34)C(=O)C(N)CN)c2c1` (stereo not drawn) returned a Parasite growth inhibition of 100%.
On the same count and under the same terms, to `COc1ccc2nc3cc(Cl)ccc3c(NCCCCN(CCCNc3c4ccc(Cl)cc4nc4ccc(OC)cc34)C(=O)C(C)NC(=O)OC(C)(C)C)c2c1` (stereo not drawn) belongs 100%.

For another assay, the system named is Trypanosoma cruzi. In words: Percentage of activity against Trypanosoma cruzi at 6.25 uM Concentration. It counts as functional.
Conditions: not given
A digest of the protocol: as §4
On to `COc1ccc2nc3cc(Cl)ccc3c(NCCCCN(CCCNc3c4ccc(Cl)cc4nc4ccc(OC)cc34)C(=O)C(C)NC(=O)OC(C)(C)C)c2c1` (stereo not drawn), for which the “Reduction of T. cruzi parasite load” value came to 70%.

Another assay has as its system Leishmania infantum. The experiment in a line: Percentage of activity against Leishmania infantum at 1.56 uM.
Conditions: not given
It counts as functional. A digest of the protocol: as §3
Consider `COc1ccc2nc3cc(Cl)ccc3c(NCCCN(CCCNc3c4ccc(Cl)cc4nc4ccc(OC)cc34)C(=O)C(N)CN)c2c1` (stereo not drawn), for which the “Antileishmanial activity (% reduction of parasite load)” value is recorded as 0%.
On to `COc1ccc2nc3cc(Cl)ccc3c(NCCCCN(CCCNc3c4ccc(Cl)cc4nc4ccc(OC)cc34)C(=O)C(C)NC(=O)OC(C)(C)C)c2c1` (stereo not drawn), for which the “Antileishmanial activity (% reduction of parasite load)” value is on record as 0%.

The next assay relates to Trypanosoma cruzi. The experiment in a line: In Vitro evaluation for the percentage of activity towards Trypanosoma cruzi at 6.25 uM Concentration; Toxic upon mouse primary peritoneal macrophages. It counts as functional, organism-based.
Conditions: not given
A digest of the protocol:
as §4
In the case of `COc1ccc2nc3cc(Cl)ccc3c(NCCCN(CCCNc3c4ccc(Cl)cc4nc4ccc(OC)cc34)C(=O)C(N)CN)c2c1` (stereo not drawn), the Cytotoxicity result was “Toxic”.

The subject of a further assay is Leishmania infantum. In words: Percentage of activity against Leishmania infantum at 12.5 uM Concentration; Toxic upon mouse primary peritoneal macrophages. In kind it is functional, organism-based.
Conditions: not given
An outline of the steps:
as §3
Regarding `COc1ccc2nc3cc(Cl)ccc3c(NCCCN(CCCNc3c4ccc(Cl)cc4nc4ccc(OC)cc34)C(=O)C(N)CN)c2c1` (stereo not drawn), the Cytotoxicity entry was “Toxic”.

The next assay has as its system MRC5. In words: Cytotoxicity on MRC-5 cells at 6.25 uM. It counts as functional. The note with it: Homo sapiens. A digest of the protocol:
as §1
Consider `COc1ccc2nc3cc(Cl)ccc3c(NCCCN(CCCNc3c4ccc(Cl)cc4nc4ccc(OC)cc34)C(=O)C(N)CN)c2c1` (stereo not drawn), for which the cytotoxicity at 6.25 µM came to 0%.
With `COc1ccc2nc3cc(Cl)ccc3c(NCCCCN(CCCNc3c4ccc(Cl)cc4nc4ccc(OC)cc34)C(=O)C(C)NC(=O)OC(C)(C)C)c2c1` (stereo not drawn), the cytotoxicity at 6.25 µM is 0%.

The subject of a further assay is Leishmania infantum. In words: Percentage of activity against Leishmania infantum 6.25 uM. In kind it is functional.
Conditions: not given
A digest of the protocol:
as §3
For `COc1ccc2nc3cc(Cl)ccc3c(NCCCCN(CCCNc3c4ccc(Cl)cc4nc4ccc(OC)cc34)C(=O)C(C)NC(=O)OC(C)(C)C)c2c1` (stereo not drawn), the “Antileishmanial activity (% reduction of parasite load)” value came to 40%.

The test system of a further assay is Trypanosoma cruzi. In words: Percentage of activity against Trypanosoma cruzi at 12.5 uM; Toxic upon mouse primary peritoneal macrophages. It counts as functional, organism-based.
Conditions: not given
An outline of the steps: as §4
As for `COc1ccc2nc3cc(Cl)ccc3c(NCCCN(CCCNc3c4ccc(Cl)cc4nc4ccc(OC)cc34)C(=O)C(N)CN)c2c1` (stereo not drawn), the Cytotoxicity entry is “Toxic”.

The subject of the next assay is Trypanosoma cruzi. The experiment in a line: Percentage of activity against Trypanosoma cruzi at 3.13 uM. In kind it is functional.
Conditions: not given
A digest of the protocol: as §4
As for `COc1ccc2nc3cc(Cl)ccc3c(NCCCN(CCCNc3c4ccc(Cl)cc4nc4ccc(OC)cc34)C(=O)C(N)CN)c2c1` (stereo not drawn), the “Reduction of T. cruzi parasite load” value is recorded as 40%.
`COc1ccc2nc3cc(Cl)ccc3c(NCCCCN(CCCNc3c4ccc(Cl)cc4nc4ccc(OC)cc34)C(=O)C(C)NC(=O)OC(C)(C)C)c2c1` (stereo not drawn): the “Reduction of T. cruzi parasite load” value is recorded as 20%.

The test system of another assay is MRC5. In words: Cytotoxicity on MRC-5 cells at 25 uM. It counts as functional. Particulars: Homo sapiens. A digest of the protocol: as §1
For `COc1ccc2nc3cc(Cl)ccc3c(NCCCN(CCCNc3c4ccc(Cl)cc4nc4ccc(OC)cc34)C(=O)C(N)CN)c2c1` (stereo not drawn), the cytotoxicity at 25 µM turned out to be 0%.
Same read-out and setting: in the case of `COc1ccc2nc3cc(Cl)ccc3c(NCCCCN(CCCNc3c4ccc(Cl)cc4nc4ccc(OC)cc34)C(=O)C(C)NC(=O)OC(C)(C)C)c2c1` (stereo not drawn) it was 100%.

The subject of another assay is Trypanosoma brucei. In words: Percentage of activity against Trypanosoma brucei at 6.25 uM. It counts as functional.
Conditions: not given
A digest of the protocol:
as §2
In the case of `COc1ccc2nc3cc(Cl)ccc3c(NCCCN(CCCNc3c4ccc(Cl)cc4nc4ccc(OC)cc34)C(=O)C(N)CN)c2c1` (stereo not drawn), the “Inhibition of parasite multiplication” value is recorded as 100%.
The same measure, in the same setting: in the case of `COc1ccc2nc3cc(Cl)ccc3c(NCCCCN(CCCNc3c4ccc(Cl)cc4nc4ccc(OC)cc34)C(=O)C(C)NC(=O)OC(C)(C)C)c2c1` (stereo not drawn) it was 100%.

Another assay has as its system Leishmania infantum. The experiment in a line: Percentage of activity against Leishmania infantum at 6.25 uM; Toxic upon mouse primary peritoneal macrophages. In kind it is functional, organism-based.
Conditions: not given
A digest of the protocol: as §3
With `COc1ccc2nc3cc(Cl)ccc3c(NCCCN(CCCNc3c4ccc(Cl)cc4nc4ccc(OC)cc34)C(=O)C(N)CN)c2c1` (stereo not drawn), the Cytotoxicity entry was “Toxic”.

A further assay has as its system Leishmania infantum. In words: Percentage of activity against Leishmania infantum at 3.13 uM. In kind it is functional.
Conditions: not given
An outline of the steps: as §3
On to `COc1ccc2nc3cc(Cl)ccc3c(NCCCN(CCCNc3c4ccc(Cl)cc4nc4ccc(OC)cc34)C(=O)C(N)CN)c2c1` (stereo not drawn), for which the “Percent antileishmanial activity (reduction of parasite load)” value was 0%.
As for `COc1ccc2nc3cc(Cl)ccc3c(NCCCCN(CCCNc3c4ccc(Cl)cc4nc4ccc(OC)cc34)C(=O)C(C)NC(=O)OC(C)(C)C)c2c1` (stereo not drawn), the “Percent antileishmanial activity (reduction of parasite load)” value turned out to be 20%.

Usually pIC50 stands for the negative decadic logarithm of the IC50, by convention in mol/L. Low readings indicate a large IC50, high ones a small IC50.

Source of the values: ChEMBL document CHEMBL1133105, “Antimalarial, antitrypanosomal, and antileishmanial activities and cytotoxicity of bis(9-amino-6-chloro-2-methoxyacridines): influence of the linker” (J Med Chem, 2000).
